Measurements from article PMC3684024 (Science translational medicine, 2013).

Legend:
[1] = ref [12]; cited from earlier work
EAE = conditions: cited from earlier work
plasma proteins = conditions: ref [13], cited from earlier work
[2] = test system: animal models of stroke, cardiac and retinal ischemia-reperfusion injury; conditions: cited from earlier work
insulin fibril formation = test: Inhibition of insulin amyloid fibril formation; type: biochemical, bovine; conditions: ThT fluorescence ex 440 nm, em 485 nm (fig. S2)
Summary of the method: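 Fibril formation is tracked in the DTT-reduced insulin chaperone reaction: bovine insulin in NaCl/Tris pH 7.4 at 37°C, with or without test peptide fibrils. Thioflavin T is added from a 10 µM solution and fluorescence is read at 485 nm with excitation at 440 nm on a microplate reader.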

[3] = biological target: bovine insulin (beta chain) aggregation (Bos taurus, UniProt P01317); test: Chaperone assay: inhibition of DTT induced insulin aggregation; type: biochemical
Summary of the method: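 Bovine insulin (150 µg) in 100 mM NaCl, 20 mM Tris pH 7.4, with or without varying peptide or protein concentrations, at 37°C; some runs at pH 5. Reduction is started at time zero with DTT (100 mM stock). Aggregation is followed as absorbance at 360 nm over 20 min. In time-of-addition runs, small heat shock protein or fibrils are added 3, 10 or 16 min after DTT, with a buffer-only addition as dilution control.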

Sequence of bovine insulin (beta chain) aggregation (P01317 25-54 limits assumed): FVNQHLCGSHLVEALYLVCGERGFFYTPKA

## 73–92 of HspB5: linear peptide region within HspB5, residues 73–92 (DRFSVNLDVKHFSPEELKVK; UniProt P02511 73-92, looked up, fragment)
[1]
  chaperone activity: exhibited chaperone activity
EAE; ref [12]
  reduction of paralysis and histological neuroinflammation in EAE: therapeutic, reducing paralysis and histological neuroinflammation in EAE

## Aβ 1–40: peptide from amyloid β A4
EAE; ameliorating paralysis and reducing brain inflammation, ref [6]
  anti-inflammatory effect in EAE: effective anti-inflammatory agents

## HspB5: amyloid forming small heat shock protein
Plasma proteins; enriched and temperature dependent binding
  number of ligands precipitated from plasma: approximately 70
Plasma proteins
  ligands that are acute phase, complement or coagulation proteins: Greater than 50%
[2]; ref [3]
  therapeutic effect in stroke model: therapeutic
[2]; ref [4], [5]
  therapeutic effect in cardiac and retinal ischemia-reperfusion injury: therapeutic
Insulin fibril formation
  inhibition of insulin fibril formation: effective inhibitors of insulin fibril formation
[3]; 150 µg HspB5 given at time 0
  inhibition of insulin aggregation when given at time 0: fully inhibitory dose when given at time 0
[3]; 150 µg HspB5 or Tau fibrils added three minutes after dithiothreitol (fig. S3)
  effect on light scattering when added 3 min after DTT: rapid increase in light scattering
[3]; added 10 and 16 minutes after initiation
  effect on light scattering when added at 10 and 16 minutes: increase in light scattering, albeit less of an increase at longer than earlier time points
[3]; added after initiation of fibril formation (figs. S3, S4)
  effect on insulin fibrillization after initiation: can increase the light scattering after initiation of fibril formation
EAE; ref [2]
  therapeutic effect in animal models of multiple sclerosis: therapeutic
